Assay results taken from ChEMBL document CHEMBL4406859, “Antitumor and antiviral activities of 4-substituted 1,2,3-triazolyl-2,3-dibenzyl-L-ascorbic acid derivatives” (Eur J Med Chem, 2019).
Active and inactive are the calls of the source. The calls are words filed in the database; no cut-off is given here.

Columns and labels:
Human alphaherpesvirus 3 [1] = assay: Antiviral activity against thymidine kinase positive Varicella zoster virus infected in human HELF cells assessed as reduction in virus-induced cytopathogenicity incubated for 7 days by Giemsa staining based microscopic analysis; format: functional, organism-based; settings: Human alphaherpesvirus 3, HELF, 168 h
Human alphaherpesvirus 1 [2] = assay: Antiviral activity against Herpes simplex virus 1 TK-KOS-ACV infected in human HELF cells assessed as reduction in virus-induced cytopathogenicity incubated for 7 days by microscopic analysis; format: functional, organism-based; settings: for EC50: Human alphaherpesvirus 1, TK-KOS-ACV, 168 h
Human adenovirus 2 = assay: Antiviral activity against Human adenovirus 2 infected in human HELF cells assessed as reduction in virus-induced cytopathogenicity incubated for 7 days by microscopic analysis; format: functional, organism-based
[3] = Cytotoxicity against human HELF cells assessed as reduction in cell viability incubated for 3 days by coulter counter method; format: cell-based; settings: 72 h
Method in brief: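 HEL cells seeded at 5 x 10^3/well and allowed to proliferate 24 h, then exposed to graded compound concentrations for 3 days at 37 °C. Cell number counted with a Coulter counter.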

Reovirus sp. = assay: Antiviral activity against Reovirus infected in vero cells assessed as reduction in virus-induced cytopathogenicity incubated for 7 days by microscopic analysis; format: functional, organism-based
Cytomegalovirus [4] = assay: Antiviral activity against Cytomegalovirus AD169 infected in human HELF cells assessed as reduction in virus-induced cytopathogenicity incubated for 7 days by Giemsa staining based microscopic analysis; format: functional, organism-based; settings: Human betaherpesvirus 5, AD169, HELF, 168 h
Method in brief: (§1)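 Confluent HEL fibroblasts infected with CMV (Davis or AD-169) at 100 PFU/well for 2 h. Residual virus removed, then medium with graded compound concentrations added (duplicate). Incubated 7 days at 37 °C. Cytopathogenicity scored microscopically after ethanol fixation and Giemsa staining. EC50 read from plots of % cytopathogenicity versus concentration.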

Human alphaherpesvirus 1 [5] = assay: Antiviral activity against Herpes simplex virus 1 KOS infected in human HELF cells assessed as reduction in virus-induced cytopathogenicity incubated for 7 days by microscopic analysis; format: functional, organism-based; settings: strain KOS
MCF7 = assay: Antiproliferative activity against human MCF7 cells assessed as reduction in cell viability incubated for 72 hrs by MTT assay; format: functional, cell-based; settings: MCF7, 72 h
Method in brief: (§2)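 Cells (ATCC) grown in DMEM with 10 FBS, penicillin/streptomycin, 2 mM glutamine, 37 °C, 5 CO2. 5000 cells/well seeded; after 24 h, freshly prepared dilutions at five concentrations (0.01–100 μM) added for 72 h. MTT read-out; absorbance converted to percentage growth by NIH formulas. Two experiments in quadruplicate; IC50 by linear regression.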

Human coronavirus 229E = assay: Antiviral activity against Human coronavirus 229E infected in human HELF cells assessed as reduction in virus-induced cytopathogenicity incubated for 7 days by microscopic analysis; format: functional, organism-based
Coxsackievirus B4 = assay: Antiviral activity against Human coxsackievirus B4 infected in vero cells assessed as reduction in virus-induced cytopathogenicity incubated for 7 days by microscopic analysis; format: functional, organism-based
HepG2 = assay: Antiproliferative activity against human HepG2 cells assessed as reduction in cell viability incubated for 72 hrs by MTT assay; format: functional, cell-based; settings: HepG2, 72 h; method in brief: as §2
A549 = assay: Antiproliferative activity against human A549 cells assessed as reduction in cell viability incubated for 72 hrs by MTT assay; format: functional, cell-based; settings: A549, 72 h; method in brief: as §2
SW-620 = assay: Antiproliferative activity against human SW620 cells assessed as reduction in cell viability incubated for 72 hrs by MTT assay; format: functional, cell-based; settings: SW-620, 72 h; method in brief: as §2
Influenza B virus [6] = assay: Antiviral activity against Influenza B virus (B/Ned/537/05) infected in dog MDCK cells assessed as reduction in virus-induced cytopathogenicity incubated for 7 days by MTS assay; format: functional, organism-based
HCT-116 = assay: Antiproliferative activity against human HCT116cells assessed as reduction in cell viability incubated for 72 hrs by MTT assay; format: functional, cell-based; settings: HCT-116, 72 h; method in brief: as §2
Influenza A virus [7] = assay: Antiviral activity against Influenza A virus (A/Ned/378/05(H1N1)) infected in dog MDCK cells assessed as reduction in virus-induced cytopathogenicity incubated for 7 days by MTS assay; format: functional, organism-based
HeLa = assay: Antiproliferative activity against human HeLa cells assessed as reduction in cell viability incubated for 72 hrs by MTT assay; format: functional, cell-based; method in brief: as §2
Influenza A virus H3N2 [8] = assay: Antiviral activity against Influenza A virus (A/HK/7/87(H3N2)) infected in dog MDCK cells assessed as reduction in virus-induced cytopathogenicity incubated for 7 days by MTS assay; format: functional, organism-based; settings: A/Hong Kong/7/1987(H3N2)
Cytomegalovirus [9] = assay: Antiviral activity against Cytomegalovirus Davis infected in human HELF cells assessed as reduction in virus-induced cytopathogenicity incubated for 7 days by Giemsa staining based microscopic analysis; format: functional, organism-based; settings: Human betaherpesvirus 5, Davis, 168 h; method in brief: as §1
[10] = Cytotoxicity against human HELF cells assessed as minimum cytotoxic concentration by observing alteration in cell morphology incubated for 3 days by microscopic analysis; format: cell-based; settings: for MCC at 72 h: HELF cells; for MCC: 72 h
Method in brief: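 Read-out is the minimum cytotoxic concentration (MCC): the lowest compound concentration giving a microscopically detectable change in cell morphology. Measured on confluent human embryonic lung (HEL) fibroblast cultures exposed to a range of compound concentrations.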

Sindbis virus = assay: Antiviral activity against Sindbis virus infected in vero cells assessed as reduction in virus-induced cytopathogenicity incubated for 7 days by microscopic analysis; format: functional, organism-based
CFPAC-1 = assay: Antiproliferative activity against human CFPAC-1 cells assessed as reduction in cell viability incubated for 72 hrs by MTT assay; format: functional, cell-based; settings: Homo sapiens, CFPAC-1, 72 h; read-out: IC50; method in brief: as §2
Influenza B virus [11] = assay: Antiviral activity against Influenza B virus (B/Ned/537/05) infected in dog MDCK cells assessed as reduction in virus-induced cytopathogenicity incubated for 7 days by microscopic analysis; format: functional, organism-based
Human alphaherpesvirus 2 = assay: Antiviral activity against Herpes simplex virus 2 G infected in human HELF cells assessed as reduction in virus-induced cytopathogenicity incubated for 7 days by microscopic analysis; format: functional, organism-based; settings: for EC50: Human alphaherpesvirus 2, G, 168 h
HFF = assay: Cytotoxicity against human HFF cells assessed as reduction in cell viability incubated for 72 hrs by MTT assay; format: cell-based; method in brief: as §2
Influenza A virus H3N2 [12] = assay: Antiviral activity against Influenza A virus (A/HK/7/87(H3N2)) infected in dog MDCK cells assessed as reduction in virus-induced cytopathogenicity incubated for 7 days by microscopic analysis; format: functional, organism-based; settings: A/Hong Kong/7/1987(H3N2)
Influenza A virus [13] = assay: Antiviral activity against Influenza A virus (A/Ned/378/05(H1N1)) infected in dog MDCK cells assessed as reduction in virus-induced cytopathogenicity incubated for 7 days by microscopic analysis; format: functional, organism-based
Human alphaherpesvirus 3 [14] = assay: Antiviral activity against thymidine kinase deficient Varicella zoster virus infected in human HELF cells assessed as reduction in virus-induced cytopathogenicity incubated for 7 days by Giemsa staining based microscopic analysis; format: functional, organism-based; settings: Human alphaherpesvirus 3, HELF, 168 h

| SMILES | EC50 (Human alphaherpesvirus 3 [1]) [µM] | Activity (Human alphaherpesvirus 1 [2]) | Activity (Human adenovirus 2) | CC50 [3] [µM] | Activity (Reovirus sp.) | EC50 (Cytomegalovirus [4]) [µM] | Activity (Human alphaherpesvirus 1 [5]) | IC50 (MCF7) [µM] | Activity (Human coronavirus 229E) | Activity (Coxsackievirus B4) | IC50 (HepG2) [µM] | IC50 (SW-620) [µM] | Activity (Influenza B virus [6]) | IC50 (HCT-116) [µM] | Activity (Influenza A virus [7]) | IC50 (HeLa) [µM] | Activity (Influenza A virus H3N2 [8]) | EC50 (Cytomegalovirus [9]) [µM] | MCC at 72 h [10] [µM] | EC50 (Human alphaherpesvirus 3 [14]) [µM] | further results |
| --- | --- | --- | --- | --- | --- | --- | --- | --- | --- | --- | --- | --- | --- | --- | --- | --- | --- | --- | --- | --- | --- |
| COc1ccccc1-c1cn(C/C=C2\OC(=O)C(OCc3ccccc3)=C2OCc2ccccc2)nn1 | > 100 | inactive | inactive | 4.29 | inactive | > 100 | inactive | > 100 | inactive | inactive | > 100 | > 100 | inactive | > 100 | inactive | > 100 | inactive | 10.8 | 100 | > 20 | IC50 (A549): > 100 µM; Activity (Sindbis virus): inactive; IC50 (CFPAC-1): > 100 µM; Activity (Influenza B virus [11]): inactive; Activity (Human alphaherpesvirus 2): inactive; IC50 (HFF): > 100 µM; Activity (Influenza A virus H3N2 [12]): inactive; Activity (Influenza A virus [13]): inactive |
| O=c1[nH]c(=O)n([C@H]2C[C@H](O)[C@@H](CO)O2)cc1/C=C/Br [BRIVUDINE] | 18.4 | – | – | 179 | – | – | – | – | – | – | – | – | – | – | – | – | – | – | – | 0.0066 | MCC [10]: 250 to 300 µM; EC50 (Human alphaherpesvirus 2): > 250 µM |
| Nc1nc(O)c2ncn(COC(CO)CO)c2n1 [GANCICLOVIR] | – | – | – | > 350 | – | 3.15 | – | – | – | – | – | – | – | – | – | – | – | 2.3 | > 350 | – | EC50 (Human alphaherpesvirus 2): 0.3 µM |
| CC(C)(C)c1cn(C[C@H](O)[C@H]2OC(=O)C(OCc3ccccc3)=C2OCc2ccccc2)nn1 | 48.9 | inactive | inactive | – | inactive | 44.7 | inactive | 0.73 | inactive | inactive | 29.2 | 35.8 | inactive | 28.3 | inactive | 18.3 | inactive | > 20 | 100 | > 20 | IC50 (A549): 34 µM; Activity (Sindbis virus): inactive; IC50 (CFPAC-1): 54.9 µM; Activity (Influenza B virus [11]): inactive; Activity (Human alphaherpesvirus 2): inactive; IC50 (HFF): 13.3 µM; Activity (Influenza A virus H3N2 [12]): inactive; Activity (Influenza A virus [13]): inactive |
| Nc1ccn(C[C@@H](CO)OCP(=O)(O)O)c(=O)n1 [CIDOFOVIR] | – | – | – | 214 | – | 0.43 | – | – | – | – | – | – | – | – | – | – | – | 0.65 | – | – | EC50 (Human alphaherpesvirus 1 [2]): 4.5 µM; MCC [10]: 250 to 300 µM; EC50 (Human alphaherpesvirus 2): 5.3 µM |
| O=C1O/C(=C\Cn2cc(CCO)nn2)C(OCc2ccccc2)=C1OCc1ccccc1 | > 100 | inactive | inactive | – | inactive | > 100 | inactive | 37.2 | inactive | inactive | 39 | 41.9 | inactive | 27.9 | inactive | 27.9 | inactive | > 100 | > 100 | 78.1 | IC50 (A549): > 100 µM; Activity (Sindbis virus): inactive; IC50 (CFPAC-1): 43.4 µM; Activity (Influenza B virus [11]): inactive; Activity (Human alphaherpesvirus 2): inactive; IC50 (HFF): 25.6 µM; Activity (Influenza A virus H3N2 [12]): inactive; Activity (Influenza A virus [13]): inactive |
| C[Si](C)(C)c1cn(C[C@H](O)[C@H]2OC(=O)C(OCc3ccccc3)=C2OCc2ccccc2)nn1 | > 20 | inactive | inactive | 22.3 | inactive | > 100 | inactive | 12.1 | inactive | inactive | 24.1 | 56 | inactive | 31.8 | inactive | 22.3 | inactive | 12.1 | 100 | > 20 | Activity (Sindbis virus): inactive; IC50 (CFPAC-1): 52.6 µM; Activity (Influenza B virus [11]): inactive; Activity (Human alphaherpesvirus 2): inactive; IC50 (HFF): 20 µM; Activity (Influenza A virus H3N2 [12]): inactive; Activity (Influenza A virus [13]): inactive |
| O=C1O[C@H]([C@@H](O)Cn2cc(C3CC3)nn2)C(OCc2ccccc2)=C1OCc1ccccc1 | > 100 | inactive | inactive | – | inactive | 44.7 | inactive | 25.9 | inactive | inactive | 38.1 | 54.2 | inactive | 30.4 | inactive | 26.5 | inactive | > 20 | 100 | > 100 | IC50 (A549): 43.9 µM; Activity (Sindbis virus): inactive; IC50 (CFPAC-1): 47.7 µM; Activity (Influenza B virus [11]): inactive; Activity (Human alphaherpesvirus 2): inactive; IC50 (HFF): 24.3 µM; Activity (Influenza A virus H3N2 [12]): inactive; Activity (Influenza A virus [13]): inactive |
| Nc1nc2c(ncn2COCCO)c(=O)[nH]1 [ACYCLOVIR] | – | – | – | > 440 | – | – | – | – | – | – | – | – | – | – | – | – | – | – | – | – | EC50 (Human alphaherpesvirus 1 [2]): 17 µM; EC50 (Human adenovirus 2; Human mastadenovirus C, 168 h): 5.8 µM; MCC [10]: 250 to 440 µM; EC50 (Human alphaherpesvirus 2): 2 µM |
| CCCCc1cn(C[C@H](O)[C@H]2OC(=O)C(OCc3ccccc3)=C2OCc2ccccc2)nn1 | 7.31 | inactive | inactive | – | inactive | > 20 | inactive | 7.91 | inactive | inactive | 32.8 | 47.5 | inactive | 10.4 | inactive | 18.1 | inactive | > 4 | 20 | > 20 | IC50 (A549): 28.6 µM; Activity (Sindbis virus): inactive; IC50 (CFPAC-1): 73.2 µM; Activity (Influenza B virus [11]): inactive; Activity (Human alphaherpesvirus 2): inactive; IC50 (HFF): 26.3 µM; Activity (Influenza A virus H3N2 [12]): inactive; Activity (Influenza A virus [13]): inactive |
